Activity calls are given as the source filed them. The calls are words filed in the database; no cut-off is given here.
Experiments:
[1] = Inhibition of CXCL8-induced cell migration in human PMN cells at 0.01 uM by chemotaxis assay; format: functional
In short: (§1)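 Human PMNs from normal-donor buffy coats (dextran sedimentation, hypotonic lysis; 95% purity, >95% viability). Cells at 1.5-3 × 10⁶/mL preincubated 15 min at 37 °C with vehicle or compound, then seeded in triplicate in the upper well of a 48-well micro-chemotaxis chamber. Lower well held CXCL8 1 nM or CXCL1 10 nM. Chamber ran 45 min at 37 °C in 5% CO₂; filters were fixed and stained, and five 100× fields per well were counted.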

[2] = Inhibition of CXCL1-induced cell migration in human PMN cells at 0.01 uM by chemotaxis assay; format: functional; in short: as §1
L1.2 [3] = test: Inhibition of CXCL8-induced cell migration in L1.2 cells expressing CXCR1 by chemotaxis assay; format: functional, cell-based; conditions: Mus musculus
In short: (§2)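 Mouse L1.2 lymphoma cells were transiently electroporated with wild-type or Ile43Val human CXCR1, with expression checked by flow cytometry at 48 h. Cells were kept overnight in 5 mM sodium butyrate, resuspended at 10⁷/mL, and pretreated 30 min at 37 °C with compound (1-1000 nM). Migration to 10 nM CXCL8, with compound in both chambers, ran 4 h at 37 °C through 5 µm Transwells. Cells were counted in a Bürker chamber and expressed as % of migration without compound, from ≥3 independent experiments.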

L1.2 [4] = test: Inhibition of CXCL8-induced cell migration in L1.2 cells expressing wild type CXCR1 at up to 1000 nM by chemotaxis assay; format: functional, cell-based; conditions: Mus musculus; in short: as §2
L1.2 [5] = test: Inhibition of CXCL8-induced cell migration in L1.2 cells expressing wild type CXCR1 at 0.1 uM by chemotaxis assay; format: functional; conditions: Mus musculus; in short: as §2
L1.2 [6] = test: Inhibition of CXCL8-induced cell migration in L1.2 cells expressing Ile43Val CXCR1 mutant by chemotaxis assay; format: functional, cell-based; conditions: Mus musculus; in short: as §2
[7] = Inhibition of CXCL8-induced cell migration in human PMN cells at 1 nM chemotaxis assay; format: functional; in short: as §1
Macrophage = test: Inhibition of the LPS-induced PGE2 production in human macrophages at 10 uM; format: functional
[8] = Inhibition of CXCL8-induced cell migration in human PMN cells 0.1 uM chemotaxis assay; format: functional; in short: as §1
[9] = Inhibition of CXCL1-induced cell migration human PMN cells at 0.1 uM chemotaxis assay; format: functional; in short: as §1

SMILES	inhibition at 0.01 µM [1] [%]	inhibition at 0.01 µM [2] [%]	other results
CC(C(=O)O)c1ccc(NS(=O)(=O)c2ccccc2Cl)cc1 (centres undefined)	-2	66	–
CC(C)c1cccc(C(C)C(=O)O)c1 (centres undefined)	62	55	–
C[C@@H](C(N)=O)c1ccc(OS(=O)(=O)C(F)(F)F)cc1	60	58	–
C[C@@H](C(=O)NS(=O)(=O)c1ccccc1)c1ccc(OS(=O)(=O)C(F)(F)F)cc1	43	8	–
CC(C(=O)O)c1ccc(NS(=O)(=O)C(C)C)cc1 (centres undefined)	44	–	–
CC(C)Cc1ccc([C@@H](C)C(=O)NS(C)(=O)=O)cc1 [REPARIXIN]	–	–	IC50 (L1.2 [3]): 5.6 nM; Activity (L1.2 [4]): Active; inhibition at 0.1 µM (L1.2 [5]): 80%; IC50 (L1.2 [6]): 80 nM
CC(C(=O)O)c1ccc(-c2ccccc2)cc1 (centres undefined)	0	–	–
C=C(c1ccccc1)c1cccc(C(C)C(=O)O)c1 (centres undefined)	47	2	–
C[C@@H](C(=O)N(C)O)c1ccc(OS(=O)(=O)C(F)(F)F)cc1	48	47	–
CC(C(=O)O)c1cccc(C(O)c2ccccc2)c1 (centres undefined) [2-{3-[HYDROXY(PHENYL)METHYL]PHENYL}PROPANOIC ACID]	31	40	–
CCC(CC)c1cccc(C(C)C(=O)O)c1 (centres undefined)	58	67	–
CC(C(=O)O)c1cccc(C(C)(O)c2ccccc2)c1 (centres undefined)	0	–	–
CC(C(=O)O)c1ccc(OS(=O)(=O)C(F)(F)F)cc1 (centres undefined)	57	57	–
CC(C(=O)O)c1ccc(Cc2ccccc2)cc1 (centres undefined)	1	35	–
CC(C(=O)O)c1ccc(CC2CCCCC2)cc1 (centres undefined)	2	39	–
CC(C)ONC(=O)[C@H](C)c1ccc(OS(=O)(=O)C(F)(F)F)cc1	50	40	–
CC(C(=O)O)c1ccc(CC2CCCC2)cc1 (centres undefined)	10	40	–
CCC(=O)c1cccc(C(C)C(=O)O)c1 (centres undefined)	1	–	–
CC(C(=O)O)c1cccc(C(=O)C2CCCC2)c1 (centres undefined)	-5	2	–
CC(C)NC(=O)[C@H](C)c1ccc(OS(=O)(=O)C(F)(F)F)cc1	–	72	Inhibition [7]: 50%
CC(C(=O)O)c1ccc(N2CCCC2=O)cc1 (centres undefined)	10	–	–
CC(C(=O)O)c1ccc(NS(C)(=O)=O)cc1 (centres undefined)	-8	–	–
CC(C(=O)O)c1ccc(NC(=O)c2ccccc2)cc1 (centres undefined)	8	–	–
C[C@@H](C(=O)NS(C)(=O)=O)c1ccc(OS(=O)(=O)C(F)(F)F)cc1 [LADARIXIN]	60	61	–
CC(C(=O)O)c1ccc(-c2cccs2)cc1 (centres undefined)	11	–	–
CCC(=O)Oc1ccc(C(C)C(=O)O)cc1 (centres undefined)	-6	–	–
CC(=O)c1cccc([C@@H](C)C(=O)O)c1	5	–	–

SMILES	inhibition at 0.01 µM [1] [%]	inhibition at 0.01 µM [2] [%]	other results
C/C=C/c1cccc(C(C)C(=O)O)c1 (centres undefined)	-1	–	–
CC(C(=O)O)c1ccc(OS(C)(=O)=O)cc1 (centres undefined)	5	–	–
CONC(=O)[C@H](C)c1ccc(OS(=O)(=O)C(F)(F)F)cc1	60	40	–
CCc1ccccc1S(=O)(=O)Nc1ccc(C(C)C(=O)O)cc1 (centres undefined)	47	80	–
CC(C(=O)O)c1ccc(OS(=O)(=O)c2ccccc2)cc1 (centres undefined)	55	54	–
CC(C(=O)O)c1ccc(NS(=O)(=O)C(F)(F)F)cc1 (centres undefined)	10	–	–
CC(C(=O)O)c1cccc(C(C)c2ccccc2)c1 (centres undefined)	55	45	–
C[C@@H](C(=O)O)c1ccc(OS(=O)(=O)C(F)(F)F)cc1	68	65	inhibition at 10 µM (Macrophage): 17%
CC(C(=O)O)c1ccc(C(C)(C)C)cc1 (centres undefined)	6	–	–
C[C@@H](C(=O)NC1CCCC1)c1ccc(OS(=O)(=O)C(F)(F)F)cc1	0	–	–
CC(C(=O)O)c1ccc(CC2CCC2)cc1 (centres undefined)	55	59	–
C[C@@H](C(=O)NC1CC1)c1ccc(OS(=O)(=O)C(F)(F)F)cc1	-11	–	–
Cc1ccc(S(=O)(=O)Nc2ccc(C(C)C(=O)O)cc2)cc1 (centres undefined)	69	0	–
CC(Cc1cccc(C(C)C(=O)O)c1)c1ccccc1 (centres undefined)	0	–	–
CNC(=O)[C@H](C)c1ccc(OS(=O)(=O)C(F)(F)F)cc1	22	–	–
CCC(C)c1cccc(C(C)C(=O)O)c1 (centres undefined)	–	–	Inhibition [8]: 50%
CC(C(=O)O)c1cccc(Cc2ccccc2)c1 (centres undefined)	10	–	–
C[C@@H](C(=O)NO)c1ccc(OS(=O)(=O)C(F)(F)F)cc1	48	50	–
CC(C)Cc1cccc(C(C)C(=O)O)c1 (centres undefined)	-10	–	–
CC(C(=O)O)c1ccc(C2CCCCC2)cc1 (centres undefined) [HEXAPROFEN]	10	–	–
CC(C(=O)O)c1cccc(S(=O)(=O)c2ccccc2)c1 (centres undefined)	9	–	–
CC(C(=O)O)c1cccc(C(=O)C2CCCCC2)c1 (centres undefined)	5	4	–
C[C@@H](C(=O)Nc1nc(C(F)(F)F)cs1)c1ccc(OS(=O)(=O)C(F)(F)F)cc1	64	60	–
C[C@@H](C(=O)NS(=O)(=O)C(F)(F)F)c1ccc(OS(=O)(=O)C(F)(F)F)cc1	-4	–	–
CC(C)c1ccc(C(C)C(=O)O)cc1 (centres undefined)	15	–	–
C[C@@H](C(=O)Nc1ncco1)c1ccc(OS(=O)(=O)C(F)(F)F)cc1	50	48	–
C[C@@H](C(=O)Nc1nccs1)c1ccc(OS(=O)(=O)C(F)(F)F)cc1	57	56	–

SMILES	inhibition at 0.01 µM [1] [%]	inhibition at 0.01 µM [2] [%]	other results
C[C@@H](C(=O)Nc1cccnc1)c1ccc(OS(=O)(=O)C(F)(F)F)cc1	5	–	–
CC(C(=O)O)c1ccc(CC2CC2)cc1 (centres undefined)	24	30	–
C[C@@H](C(=O)Nc1ccccn1)c1ccc(OS(=O)(=O)C(F)(F)F)cc1	48	50	–
C[C@@H](C(=O)O)c1cccc(C(=O)c2ccccc2)c1 [R-KETOPROFEN]	64	61	–
C[C@@H](C(=O)NS(=O)(=O)c1cccnc1)c1ccc(OS(=O)(=O)C(F)(F)F)cc1	11	–	–
CC(C(=O)O)c1cccc(C(=O)c2ccco2)c1 (centres undefined)	-3	–	–
CC(C(=O)O)c1ccc(OC(=O)c2ccccc2)cc1 (centres undefined)	32	–	–
CCC(O)c1cccc(C(C)C(=O)O)c1 (centres undefined)	57	40	–
CC(C(=O)O)c1cccc(C(=O)c2ncco2)c1 (centres undefined)	26	–	–
C[C@@H](C(=O)Nc1ccccc1)c1ccc(OS(=O)(=O)C(F)(F)F)cc1	10	–	–
CC(C(=O)O)c1cccc(C(=O)c2nccs2)c1 (centres undefined)	63	48	–
CCCCc1cccc(C(C)C(=O)O)c1 (centres undefined)	3	–	–
CC(C(=O)O)c1ccc(NS(=O)(=O)c2ccccc2)cc1 (centres undefined)	45	14	–
CC(C)S(=O)(=O)NC(=O)[C@H](C)c1ccc(OS(=O)(=O)C(F)(F)F)cc1	60	15	–
Cc1ccc(S(=O)(=O)Oc2ccc(C(C)C(=O)O)cc2)cc1 (centres undefined)	49	65	–
C/C=C/c1ccc(C(C)C(=O)O)cc1 (centres undefined)	11	–	–
C[C@@H](C(=O)Nc1ccncc1)c1ccc(OS(=O)(=O)C(F)(F)F)cc1	11	–	–
CC(C(=O)O)c1ccc(OS(=O)(=O)C(C)C)cc1 (centres undefined)	49	46	–
CC(C(=O)O)c1cccc(Oc2ccccc2)c1 (centres undefined) [FENOPROFEN]	-17	–	–
C[C@@H](C(=O)NS(=O)(=O)c1ccccc1Cl)c1ccc(OS(=O)(=O)C(F)(F)F)cc1	18	–	–
CC(C)C(=O)c1cccc(C(C)C(=O)O)c1 (centres undefined)	20	–	–
CC(C)=Cc1ccc(C(C)C(=O)O)cc1 (centres undefined)	14	–	–
CC(C(=O)O)c1cccc(C(=O)c2cccs2)c1 (centres undefined)	51	50	–
C[C@@H](C(=O)NCC1CC1)c1ccc(OS(=O)(=O)C(F)(F)F)cc1	12	–	–
CC(C(=O)O)c1ccc(N2Cc3ccccc3C2=O)cc1 (centres undefined) [INDOPROFEN]	50	–	Inhibition [9]: 40%
CC(O)c1cccc(C(C)C(=O)O)c1 (centres undefined)	43	40	–

Reference: ChEMBL document CHEMBL1148730, “Design of noncompetitive interleukin-8 inhibitors acting on CXCR1 and CXCR2” (J Med Chem, 2007)
